# Assay results as given in ChEMBL document CHEMBL2062372, “Biotin analogues with antibacterial activity are potent inhibitors of biotin protein ligase” (ACS Med Chem Lett, 2012).
# Assays:
# HepG2 = assay: Cytotoxicity against human HepG2 cells assessed as change in metabolic activity at 64 ug/ml after 24 to 48 hrs by WST1 assay; assay type: ADME, cell-based
# [1] = Displacement of [3H]-biotin from Staphylococcus aureus BPL after 20 mins by scintillation counting
# Procedure, shortened: (§1)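 Purified recombinant BPL was tested in an in vitro biotinylation assay that measured incorporation of radiolabeled biotin into protein. Ki is reported where inhibition was seen, as the mean (standard error) of three independent experiments.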
# [2] = Selectivity ratio of Ki for Escherichia coli BPL to Ki for Staphylococcus aureus BPL
# Procedure, shortened: (§2)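 Selectivity is the ratio of Ki values from the radiolabeled-biotin incorporation assay with purified recombinant BPLs. Each Ki is the mean of three independent experiments.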
# [3] = Selectivity ratio of Ki for human BPL to Ki for Staphylococcus aureus BPL; procedure, shortened: as §2
# Biotin--protein ligase = target: T1, Biotin--protein ligase (Homo sapiens, UniProt P50747); assay: Displacement of [3H]-biotin from human BPL after 20 mins by scintillation counting; procedure, shortened: as §1
# T1 sequence (P50747 whole entry): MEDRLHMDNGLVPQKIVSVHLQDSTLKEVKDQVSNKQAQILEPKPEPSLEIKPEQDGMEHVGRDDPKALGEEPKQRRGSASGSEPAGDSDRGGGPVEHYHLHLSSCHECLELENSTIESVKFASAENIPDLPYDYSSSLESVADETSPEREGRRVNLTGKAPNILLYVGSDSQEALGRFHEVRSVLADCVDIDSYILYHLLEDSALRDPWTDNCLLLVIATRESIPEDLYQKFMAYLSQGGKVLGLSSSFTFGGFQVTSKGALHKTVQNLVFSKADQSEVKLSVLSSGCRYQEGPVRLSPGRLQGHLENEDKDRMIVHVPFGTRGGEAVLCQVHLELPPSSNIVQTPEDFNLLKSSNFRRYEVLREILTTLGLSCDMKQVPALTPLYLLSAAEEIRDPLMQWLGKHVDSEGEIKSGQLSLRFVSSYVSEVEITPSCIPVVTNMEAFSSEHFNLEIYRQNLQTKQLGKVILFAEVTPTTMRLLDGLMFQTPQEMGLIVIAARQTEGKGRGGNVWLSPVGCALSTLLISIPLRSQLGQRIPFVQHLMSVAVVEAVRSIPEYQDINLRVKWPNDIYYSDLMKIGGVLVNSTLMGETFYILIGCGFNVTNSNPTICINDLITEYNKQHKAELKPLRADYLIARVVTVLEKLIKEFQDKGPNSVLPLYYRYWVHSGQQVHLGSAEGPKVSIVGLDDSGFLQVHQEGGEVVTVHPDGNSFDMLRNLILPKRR
# [4] = Displacement of [3H]-biotin from Escherichia coli BPL after 20 mins by scintillation counting; procedure, shortened: as §1
# [5] = Selectivity ratio of Ki for Escherichia coli BPL to Ki for human BPL; procedure, shortened: as §2
# Staphylococcus = assay: Antibacterial activity against coagulase-negative Staphylococcus after 16 to 24 hrs by broth microdilution method; assay type: functional
# Staphylococcus aureus [6] = assay: Antibacterial activity against methicillin-resistant Staphylococcus aureus after 16 to 24 hrs by broth microdilution method; assay type: functional
# Staphylococcus aureus [7] = assay: Antibacterial activity against methicillin-susceptible Staphylococcus aureus after 16 to 24 hrs by broth microdilution method; assay type: functional
# [8] = Binding affinity to Staphylococcus aureus BPL by surface plasmon resonance
# Procedure, shortened: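 S. aureus BPL was immobilized on the SPR surface, with varying inhibitor concentrations in the running buffer. Ka and kd come from the sensorgrams. KD was calculated from steady-state affinity where on and off rates were too fast for kinetic evaluation.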
Ratio Ki [2],Ratio Ki [3],Ki (Biotin--protein ligase),Ratio Ki [5],SMILES,Activity (HepG2),Ki [1],Ki [4],MIC50 (Staphylococcus),MIC90 (Staphylococcus),MIC50 (Staphylococcus aureus [6]),MIC90 (Staphylococcus aureus [6]),MIC50 (Staphylococcus aureus [7]),MIC90 (Staphylococcus aureus [7]),Kd [8]
14,12.4,6.43 µM,1.1,CCCCCC[C@@H]1SC[C@@H]2NC(=O)N[C@@H]21,Non-toxic,0.52 µM,7.3 µM,–,–,–,–,–,–,–
24.4,11.7,3.5 µM,2.1,C#CCCCCC[C@@H]1SC[C@@H]2NC(=O)N[C@@H]21,Non-toxic,0.3 µM,7.33 µM,–,–,–,–,–,–,–
–,–,> 20 µM,–,NCCCC[C@@H]1SC[C@@H]2NC(=O)N[C@@H]21,–,> 20 µM,> 20 µM,–,–,–,–,–,–,–

# More lines, now with the values behind:
SMILES,Ratio Ki [2],Ratio Ki [3],Ki (Biotin--protein ligase),Ratio Ki [5],Activity (HepG2),Ki [1],Ki [4],MIC50 (Staphylococcus),MIC90 (Staphylococcus),MIC50 (Staphylococcus aureus [6]),MIC90 (Staphylococcus aureus [6]),MIC50 (Staphylococcus aureus [7]),MIC90 (Staphylococcus aureus [7]),Kd [8]
C#CCCCCCC[C@@H]1SC[C@@H]2NC(=O)N[C@@H]21,8.3,5,12 µM,1.7,Non-toxic,2.4 µM,20 µM,–,–,–,–,–,–,–
C#CCCCC[C@@H]1SC[C@@H]2NC(=O)N[C@@H]21,11.3,2.5,0.2 µM,4.5,Non-toxic,0.08 µM,0.9 µM,4 µg/mL,8 µg/mL,8 µg/mL,16 µg/mL,8 µg/mL,16 µg/mL,0.08 µM
O=C1N[C@H]2[C@H](CS[C@H]2CCCCCO)N1,1.2,1.1,3.85 µM,1,–,3.37 µM,3.96 µM,–,–,–,–,–,–,2.5 µM
NCCCCC[C@@H]1SC[C@@H]2NC(=O)N[C@@H]21,–,–,> 20 µM,–,–,> 20 µM,> 20 µM,–,–,–,–,–,–,–
CCCCC[C@@H]1SC[C@@H]2NC(=O)N[C@@H]21,22,2.8,0.14 µM,7.9,Non-toxic,0.05 µM,1.1 µM,2 µg/mL,8 µg/mL,8 µg/mL,16 µg/mL,8 µg/mL,16 µg/mL,0.06 µM
O=C1N[C@H]2[C@H](CS[C@H]2CCCCCCO)N1,–,–,> 20 µM,–,Non-toxic,> 20 µM,> 20 µM,–,–,–,–,–,–,–
